Assay results taken from ChEMBL document CHEMBL5724801, “EUbOPEN Chemogenomics Library - Multiplex” (2024).
Where “and” joins values, the source holds several entries; their conditions need not be identical. Equal values may be shown once.

Tested on: U2OS
Experiment: Multiplex assay against U2OS
Type: toxicity, cell-based
Settings: human
Method in brief: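 Live cells were stained at seeding with Hoechst33342, BioTracker Green Microtubule Cytoskeleton Dye, MitoTracker Red and Annexin V Alexa Fluor 680. Following compound addition, they were imaged on a CQ1 microscope at 37°C and 5% CO2 and gated by CellPathfinder machine learning into Hoechst high-intensity objects or normal cells, with normal cells split into healthy, pyknosed or fragmented nuclei and pyknosed cells into mitotic or apoptotic. Tubulin, mitochondrial-mass and membrane-permeability phenotypes are per cents of healthy-nucleus cells.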

[1] = 12 h, 1 µM, compound concentration 1 uM
[2] = 12 h, 10 µM, compound concentration 10 uM
[3] = 24 h, 1 µM, compound concentration 1 uM
[4] = 24 h, 10 µM, compound concentration 10 uM
[5] = 48 h, 1 µM, compound concentration 1 uM
[6] = 48 h, 10 µM, compound concentration 10 uM

COCCNc1cc(NC(=O)N2CCCc3cc(CN4CCOCC4=O)c(C=O)nc32)ncc1C#N
Population Apoptotic (%) [1]: 30.77% and 39.13% | Population Fragmented Nuclei (%) [1]: 2.11% and 3.05% | Population Healthy Nuclei (%) [1]: 87.63% and 82.93% | Population Hoechst High Intensity Objects (%) [1]: 0% | Population Membrane Permeable-Phenotype (%) [1]: 0.6% and 5.15% | Population Mitochondria Different-Phenotype (%) [1]: 0% and 8.82% | Population Mitotic Cells (%) [1]: 69.23% and 60.87% | Population Normal (%) [1]: 100% | Population Pyknosed Nuclei (%) [1]: 10.26% and 14.02% | Population Tubulin-Different-Phenotype (%) [1]: 0.6% and 0% | Total Cell Count [1]: 380 and 164 | Population Apoptotic (%) [2]: 46.15% and 40% | Population Fragmented Nuclei (%) [2]: 0.86% and 7.8% | Population Healthy Nuclei (%) [2]: 91.64% and 78.01% | Population Hoechst High Intensity Objects (%) [2]: 0% | Population Membrane Permeable-Phenotype (%) [2]: 1.57% and 1.82% | Population Mitochondria Different-Phenotype (%) [2]: 0.31% and 6.36% | Population Mitotic Cells (%) [2]: 53.85% and 60% | Population Normal (%) [2]: 100% | Population Pyknosed Nuclei (%) [2]: 7.49% and 14.18% | Population Tubulin-Different-Phenotype (%) [2]: 1.26% and 0.91% | Total Cell Count [2]: 347 and 141 | Population Apoptotic (%) [3]: 29.17% and 39.13% | Population Fragmented Nuclei (%) [3]: 2.21% and 0.97% | Population Healthy Nuclei (%) [3]: 88.93% and 87.92% | Population Hoechst High Intensity Objects (%) [3]: 0% | Population Membrane Permeable-Phenotype (%) [3]: 1.66% and 3.85% | Population Mitochondria Different-Phenotype (%) [3]: 0% and 4.95% | Population Mitotic Cells (%) [3]: 70.83% and 60.87% | Population Normal (%) [3]: 100% | Population Pyknosed Nuclei (%) [3]: 8.86% and 11.11% | Population Tubulin-Different-Phenotype (%) [3]: 1.04% and 0.55% | Total Cell Count [3]: 542 and 207 | Population Apoptotic (%) [4]: 54.55% and 40.91% | Population Fragmented Nuclei (%) [4]: 1.52% and 9.32% | Population Healthy Nuclei (%) [4]: 91.34% and 77.02% | Population Hoechst High Intensity Objects (%) [4]: 0% | Population Membrane Permeable-Phenotype (%) [4]: 0.95% and 2.42% | Population Mitochondria Different-Phenotype (%) [4]: 0% and 9.68% | Population Mitotic Cells (%) [4]: 45.45% and 59.09% | Population Normal (%) [4]: 100% | Population Pyknosed Nuclei (%) [4]: 7.14% and 13.66% | Population Tubulin-Different-Phenotype (%) [4]: 0.95% and 1.61% | Total Cell Count [4]: 462 and 161 | Population Apoptotic (%) [5]: 32.88% and 50% | Population Fragmented Nuclei (%) [5]: 2.93% and 2.02% | Population Healthy Nuclei (%) [5]: 89.69% and 90.49% | Population Hoechst High Intensity Objects (%) [5]: 0% | Population Membrane Permeable-Phenotype (%) [5]: 1.01% and 2.23% | Population Mitochondria Different-Phenotype (%) [5]: 0.23% and 5.1% | Population Mitotic Cells (%) [5]: 67.12% and 50% | Population Normal (%) [5]: 100% | Population Pyknosed Nuclei (%) [5]: 7.38% and 7.49% | Population Tubulin-Different-Phenotype (%) [5]: 0.56% and 1.27% | Total Cell Count [5]: 989 and 347 | Population Apoptotic (%) [6]: 38.46% and 32.14% | Population Fragmented Nuclei (%) [6]: 3.01% and 6.33% | Population Healthy Nuclei (%) [6]: 86.02% and 81.86% | Population Hoechst High Intensity Objects (%) [6]: 0% | Population Membrane Permeable-Phenotype (%) [6]: 1.4% and 3.09% | Population Mitochondria Different-Phenotype (%) [6]: 0.14% and 6.19% | Population Mitotic Cells (%) [6]: 61.54% and 67.86% | Population Normal (%) [6]: 100% | Population Pyknosed Nuclei (%) [6]: 10.96% and 11.81% | Population Tubulin-Different-Phenotype (%) [6]: 1.68% and 1.03%

N[C@@]1(C(=O)O)CO[C@H]2[C@H](C(=O)O)[C@H]21 [LY-379268]
Population Apoptotic (%) [1]: 85% and 100% | Population Fragmented Nuclei (%) [1]: 20% and 17% | Population Healthy Nuclei (%) [1]: 76% and 79% | Population Hoechst High Intensity Objects (%) [1]: 0% | Population Membrane Permeable-Phenotype (%) [1]: 2% and 8% | Population Mitochondria Different-Phenotype (%) [1]: 1% and 2% | Population Mitotic Cells (%) [1]: 14% and 0% | Population Normal (%) [1]: 99% | Population Pyknosed Nuclei (%) [1]: 3% and 2% | Population Tubulin-Different-Phenotype (%) [1]: 1% and 3% | Total Cell Count [1]: 211 and 108 | Population Apoptotic (%) [2]: 63% and 80% | Population Fragmented Nuclei (%) [2]: 30% and 19% | Population Healthy Nuclei (%) [2]: 61% and 77% | Population Hoechst High Intensity Objects (%) [2]: 0% and 1% | Population Membrane Permeable-Phenotype (%) [2]: 8% and 4% | Population Mitochondria Different-Phenotype (%) [2]: 2% and 1% | Population Mitotic Cells (%) [2]: 36% and 20% | Population Normal (%) [2]: 99% and 98% | Population Pyknosed Nuclei (%) [2]: 7% and 3% | Population Tubulin-Different-Phenotype (%) [2]: 3% and 1% | Total Cell Count [2]: 264 and 143 | Population Apoptotic (%) [3]: 88% and 100% | Population Fragmented Nuclei (%) [3]: 20% and 11% | Population Healthy Nuclei (%) [3]: 71% and 79% | Population Hoechst High Intensity Objects (%) [3]: 1% and 0% | Population Mitochondria Different-Phenotype (%) [3]: 1% and 2% | Population Mitotic Cells (%) [3]: 11% and 0% | Population Normal (%) [3]: 98% and 100% | Population Pyknosed Nuclei (%) [3]: 7% and 9% | Population Tubulin-Different-Phenotype (%) [3]: 1% and 6% | Total Cell Count [3]: 245 and 133 | Population Apoptotic (%) [4]: 81% and 90% | Population Fragmented Nuclei (%) [4]: 25% and 16% | Population Healthy Nuclei (%) [4]: 66% and 77% | Population Hoechst High Intensity Objects (%) [4]: 1% | Population Membrane Permeable-Phenotype (%) [4]: 8% and 4% | Population Mitochondria Different-Phenotype (%) [4]: 1% and 4% | Population Mitotic Cells (%) [4]: 18% and 10% | Population Normal (%) [4]: 98% | Population Pyknosed Nuclei (%) [4]: 7% and 6% | Population Tubulin-Different-Phenotype (%) [4]: 2% and 4% | Total Cell Count [4]: 284 and 165 | Population Apoptotic (%) [5]: 92% and 100% | Population Fragmented Nuclei (%) [5]: 13% and 15% | Population Healthy Nuclei (%) [5]: 79% and 72% | Population Hoechst High Intensity Objects (%) [5]: 1% and 2% | Population Membrane Permeable-Phenotype (%) [5]: 3% and 11% | Population Mitochondria Different-Phenotype (%) [5]: 2% and 5% | Population Mitotic Cells (%) [5]: 7% and 0% | Population Normal (%) [5]: 98% and 97% | Population Pyknosed Nuclei (%) [5]: 7% and 12% | Population Tubulin-Different-Phenotype (%) [5]: 3% and 5% | Total Cell Count [5]: 348 and 178 | Population Apoptotic (%) [6]: 92% and 90% | Population Fragmented Nuclei (%) [6]: 24% and 11% | Population Healthy Nuclei (%) [6]: 68% and 83% | Population Hoechst High Intensity Objects (%) [6]: 2% | Population Membrane Permeable-Phenotype (%) [6]: 9% and 3% | Population Mitochondria Different-Phenotype (%) [6]: 2% | Population Mitotic Cells (%) [6]: 7% and 9% | Population Normal (%) [6]: 97% | Population Pyknosed Nuclei (%) [6]: 7% and 4% | Population Tubulin-Different-Phenotype (%) [6]: 3% | Total Cell Count [6]: 383 and 228

COc1ccc(Cl)cc1[C@]1(F)C(=O)Nc2cc(C(F)(F)F)ccc21 [FLINDOKALNER]
Population Apoptotic (%) [1]: 40.48% and 33.33% | Population Fragmented Nuclei (%) [1]: 1.33% and 3.73% | Population Healthy Nuclei (%) [1]: 87.53% and 81.37% | Population Hoechst High Intensity Objects (%) [1]: 0% | Population Membrane Permeable-Phenotype (%) [1]: 1.21% and 0.76% | Population Mitochondria Different-Phenotype (%) [1]: 0.3% and 7.63% | Population Mitotic Cells (%) [1]: 59.52% and 66.67% | Population Normal (%) [1]: 100% | Population Pyknosed Nuclei (%) [1]: 11.14% and 14.91% | Population Tubulin-Different-Phenotype (%) [1]: 0.61% and 0.76% | Total Cell Count [1]: 377 and 161 | Population Apoptotic (%) [2]: 21.43% and 29.17% | Population Fragmented Nuclei (%) [2]: 2.21% and 3.35% | Population Healthy Nuclei (%) [2]: 86.19% and 83.24% | Population Hoechst High Intensity Objects (%) [2]: 0% | Population Membrane Permeable-Phenotype (%) [2]: 0.64% and 5.37% | Population Mitochondria Different-Phenotype (%) [2]: 0% and 12.08% | Population Mitotic Cells (%) [2]: 78.57% and 70.83% | Population Normal (%) [2]: 100% | Population Pyknosed Nuclei (%) [2]: 11.6% and 13.41% | Population Tubulin-Different-Phenotype (%) [2]: 1.6% and 1.34% | Total Cell Count [2]: 362 and 179 | Population Apoptotic (%) [3]: 41.67% and 37.93% | Population Fragmented Nuclei (%) [3]: 1.57% and 1.48% | Population Healthy Nuclei (%) [3]: 88.98% and 84.24% | Population Hoechst High Intensity Objects (%) [3]: 0% | Population Membrane Permeable-Phenotype (%) [3]: 0.22% and 2.34% | Population Mitochondria Different-Phenotype (%) [3]: 0.22% and 5.26% | Population Mitotic Cells (%) [3]: 58.33% and 62.07% | Population Normal (%) [3]: 100% | Population Pyknosed Nuclei (%) [3]: 9.45% and 14.29% | Population Tubulin-Different-Phenotype (%) [3]: 0.88% and 0.58% | Total Cell Count [3]: 508 and 203 | Population Apoptotic (%) [4]: 29.63% and 42.11% | Population Fragmented Nuclei (%) [4]: 1.38% and 4.65% | Population Healthy Nuclei (%) [4]: 88.02% and 77.67% | Population Hoechst High Intensity Objects (%) [4]: 0% | Population Membrane Permeable-Phenotype (%) [4]: 1.34% and 7.78% | Population Mitochondria Different-Phenotype (%) [4]: 0% and 8.38% | Population Mitotic Cells (%) [4]: 70.37% and 57.89% | Population Normal (%) [4]: 100% | Population Pyknosed Nuclei (%) [4]: 10.61% and 17.67% | Population Tubulin-Different-Phenotype (%) [4]: 1.34% and 0% | Total Cell Count [4]: 509 and 215 | Population Apoptotic (%) [5]: 38.67% and 50% | Population Fragmented Nuclei (%) [5]: 2.32% and 1.61% | Population Healthy Nuclei (%) [5]: 89.42% and 82.32% | Population Hoechst High Intensity Objects (%) [5]: 0% | Population Membrane Permeable-Phenotype (%) [5]: 1.48% and 1.56% | Population Mitochondria Different-Phenotype (%) [5]: 0.12% and 5.08% | Population Mitotic Cells (%) [5]: 61.33% and 50% | Population Normal (%) [5]: 100% | Population Pyknosed Nuclei (%) [5]: 8.27% and 16.08% | Population Tubulin-Different-Phenotype (%) [5]: 0.74% and 0.78% | Total Cell Count [5]: 907 and 311 | Population Apoptotic (%) [6]: 34.18% and 46.94% | Population Fragmented Nuclei (%) [6]: 2.33% and 1.38% | Population Healthy Nuclei (%) [6]: 89.31% and 85.12% | Population Hoechst High Intensity Objects (%) [6]: 0% | Population Membrane Permeable-Phenotype (%) [6]: 0.83% and 3.24% | Population Mitochondria Different-Phenotype (%) [6]: 0% and 5.18% | Population Mitotic Cells (%) [6]: 65.82% and 53.06% | Population Normal (%) [6]: 100% | Population Pyknosed Nuclei (%) [6]: 8.36% and 13.5% | Population Tubulin-Different-Phenotype (%) [6]: 1.3% and 0.32% | Total Cell Count [6]: 945 and 363
